Results from ChEMBL document CHEMBL3286381 (J Med Chem, 2014).

Legend:
[1] = biological target: T1, Ectonucleotide pyrophosphatase/phosphodiesterase family member 1 (Homo sapiens) (UniProt P22413); assay: Inhibition of human NPP1 using pNP-TMP as substrate at 100 uM after 20 mins by reversed-phase HPLC analysis
T1 sequence (whole entry): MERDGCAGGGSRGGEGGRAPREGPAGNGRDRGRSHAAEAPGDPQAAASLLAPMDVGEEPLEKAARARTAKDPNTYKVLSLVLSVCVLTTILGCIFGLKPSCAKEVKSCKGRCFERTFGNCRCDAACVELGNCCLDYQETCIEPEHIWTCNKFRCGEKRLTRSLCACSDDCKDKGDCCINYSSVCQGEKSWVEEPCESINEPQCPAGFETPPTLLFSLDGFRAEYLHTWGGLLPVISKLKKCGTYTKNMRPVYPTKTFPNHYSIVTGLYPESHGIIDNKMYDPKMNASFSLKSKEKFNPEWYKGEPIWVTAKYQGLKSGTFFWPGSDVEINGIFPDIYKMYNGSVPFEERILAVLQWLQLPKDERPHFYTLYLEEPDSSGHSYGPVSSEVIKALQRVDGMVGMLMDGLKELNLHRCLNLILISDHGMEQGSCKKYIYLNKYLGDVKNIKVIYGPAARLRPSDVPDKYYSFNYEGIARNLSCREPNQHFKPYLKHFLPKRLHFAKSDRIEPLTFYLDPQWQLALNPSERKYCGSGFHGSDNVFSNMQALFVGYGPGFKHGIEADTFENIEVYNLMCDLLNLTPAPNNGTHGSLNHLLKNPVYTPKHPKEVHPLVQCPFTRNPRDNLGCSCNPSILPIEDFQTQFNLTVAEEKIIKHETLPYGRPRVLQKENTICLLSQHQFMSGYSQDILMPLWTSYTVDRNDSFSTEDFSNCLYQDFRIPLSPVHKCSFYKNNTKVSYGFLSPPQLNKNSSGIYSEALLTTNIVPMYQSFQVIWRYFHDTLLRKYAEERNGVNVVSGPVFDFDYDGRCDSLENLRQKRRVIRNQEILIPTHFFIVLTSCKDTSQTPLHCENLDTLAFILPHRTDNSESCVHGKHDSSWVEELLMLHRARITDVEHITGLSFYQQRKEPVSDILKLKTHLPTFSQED

[2] = biological target: T2, Ectonucleotide pyrophosphatase/phosphodiesterase family member 3 (Homo sapiens) (UniProt O14638); assay: Inhibition of human NPP3 using pNP-TMP as substrate at 100 uM after 20 mins by reversed-phase HPLC analysis
T2 sequence (whole entry): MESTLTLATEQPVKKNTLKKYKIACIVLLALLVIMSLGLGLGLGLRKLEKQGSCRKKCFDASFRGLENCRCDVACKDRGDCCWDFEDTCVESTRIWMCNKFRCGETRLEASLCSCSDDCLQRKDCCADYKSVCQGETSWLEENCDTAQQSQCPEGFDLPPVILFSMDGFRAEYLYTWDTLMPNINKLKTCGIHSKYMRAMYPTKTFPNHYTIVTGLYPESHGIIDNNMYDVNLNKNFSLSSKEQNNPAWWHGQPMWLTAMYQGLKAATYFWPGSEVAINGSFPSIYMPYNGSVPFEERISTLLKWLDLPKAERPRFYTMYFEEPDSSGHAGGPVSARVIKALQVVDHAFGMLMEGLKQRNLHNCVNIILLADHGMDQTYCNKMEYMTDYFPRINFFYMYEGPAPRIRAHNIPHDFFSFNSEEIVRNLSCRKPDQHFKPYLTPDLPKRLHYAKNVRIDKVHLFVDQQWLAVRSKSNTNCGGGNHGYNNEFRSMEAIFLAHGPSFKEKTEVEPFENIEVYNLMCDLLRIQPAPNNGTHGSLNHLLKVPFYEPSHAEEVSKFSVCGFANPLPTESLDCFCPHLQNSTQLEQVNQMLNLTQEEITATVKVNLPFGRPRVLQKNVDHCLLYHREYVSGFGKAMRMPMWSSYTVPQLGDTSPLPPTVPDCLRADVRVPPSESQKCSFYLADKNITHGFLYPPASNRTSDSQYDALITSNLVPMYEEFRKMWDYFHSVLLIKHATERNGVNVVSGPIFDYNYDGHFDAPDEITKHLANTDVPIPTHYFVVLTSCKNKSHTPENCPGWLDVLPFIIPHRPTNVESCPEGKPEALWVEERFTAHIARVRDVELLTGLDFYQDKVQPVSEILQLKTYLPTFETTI

[3] = biological target: T3, Ectonucleoside triphosphate diphosphohydrolase 1 (Homo sapiens) (UniProt P49961); assay: Inhibition of human NTPDase-1 using ATP as substrate assessed as inorganic phosphate release at 100 uM after 15 mins relative to control
T3 sequence (whole entry): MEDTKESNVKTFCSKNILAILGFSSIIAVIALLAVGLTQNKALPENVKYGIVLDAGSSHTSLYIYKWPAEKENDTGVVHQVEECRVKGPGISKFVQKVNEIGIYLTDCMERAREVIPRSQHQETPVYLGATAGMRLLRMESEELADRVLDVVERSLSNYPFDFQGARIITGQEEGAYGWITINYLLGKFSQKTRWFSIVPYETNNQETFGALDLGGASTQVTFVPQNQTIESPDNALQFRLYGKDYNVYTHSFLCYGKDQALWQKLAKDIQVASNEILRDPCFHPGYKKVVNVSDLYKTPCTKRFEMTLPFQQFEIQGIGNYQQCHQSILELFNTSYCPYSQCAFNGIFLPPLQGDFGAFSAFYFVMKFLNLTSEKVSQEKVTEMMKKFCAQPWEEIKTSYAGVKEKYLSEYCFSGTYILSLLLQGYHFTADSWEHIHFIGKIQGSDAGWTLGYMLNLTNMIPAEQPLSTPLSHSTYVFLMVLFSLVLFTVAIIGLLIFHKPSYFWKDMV
Outline: (§1)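 Protein extracts are from COS-7 cells transiently transfected with human NTPDase1, 2, 3 or 8. Extract is preincubated for 3 min at 37 °C in Tris–Ringer buffer (pH 7.3). […] Three experiments in triplicate.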

[4] = biological target: T4, Ectonucleoside triphosphate diphosphohydrolase 3 (Homo sapiens) (UniProt O75355); assay: Inhibition of human NTPDase-3 using ATP as substrate assessed as inorganic phosphate release at 100 uM after 15 mins relative to control; outline: as §1
T4 sequence (whole entry): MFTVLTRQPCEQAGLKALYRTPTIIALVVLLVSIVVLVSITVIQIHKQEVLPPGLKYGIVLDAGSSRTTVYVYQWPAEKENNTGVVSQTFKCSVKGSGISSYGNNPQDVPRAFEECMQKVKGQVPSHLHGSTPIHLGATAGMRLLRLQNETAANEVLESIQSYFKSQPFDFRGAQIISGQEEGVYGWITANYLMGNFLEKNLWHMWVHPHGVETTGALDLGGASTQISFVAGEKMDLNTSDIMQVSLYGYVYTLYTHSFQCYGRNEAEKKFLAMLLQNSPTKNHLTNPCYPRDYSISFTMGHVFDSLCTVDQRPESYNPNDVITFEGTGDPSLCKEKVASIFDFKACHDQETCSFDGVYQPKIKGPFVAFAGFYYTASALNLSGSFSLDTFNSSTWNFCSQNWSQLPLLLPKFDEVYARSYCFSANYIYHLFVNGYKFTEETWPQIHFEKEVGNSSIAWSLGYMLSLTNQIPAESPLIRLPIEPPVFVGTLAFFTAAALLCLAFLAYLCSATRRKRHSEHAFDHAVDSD

For `Nc1ncnc2c1ncn2[C@@H]1O[C@H](COP(=O)(O)CP(=O)(O)OP(O)(O)=S)[C@@H](O)[C@H]1O`, the inhibition [1] was > 90%, the inhibition [2] was 23% and the inhibition [3] was 58.4%. It also gave an inhibition [4] of 40.2%.
In the case of `Nc1ncnc2c1ncn2[C@@H]1O[C@H](CO[P@@](O)(=S)OP(=O)(O)CP(=O)(O)O)[C@@H](O)[C@H]1O`, the inhibition [1] is reported as > 90%, the inhibition [2] is reported as 23% and the inhibition [3] is reported as 21.6%. The inhibition [4] was 24%.
With `Nc1ncnc2c1ncn2[C@@H]1O[C@H](CO[P@](O)(=S)OP(=O)(O)C(Cl)(Cl)P(=O)(O)O)[C@@H](O)[C@H]1O` the inhibition [1] was > 90%, the inhibition [2] was 23% and the inhibition [3] was 0.5%. For the same molecule, the inhibition [4] was 21.8%.
In the case of `Nc1ncnc2c1ncn2[C@@H]1O[C@H](CO[P@](O)(=S)OP(=O)(O)CP(=O)(O)O)[C@@H](O)[C@H]1O`, the inhibition [1] is reported as > 90%, the inhibition [2] is reported as 23% and the inhibition [3] is reported as 18.7%. The inhibition [4] was 26.8%.
For `Nc1ncnc2c1ncn2[C@@H]1O[C@H](CO[P@@](O)(=S)OP(=O)(O)C(Cl)(Cl)P(=O)(O)O)[C@@H](O)[C@H]1O`, the inhibition [1] was > 90%, the inhibition [2] was 23% and the inhibition [3] was 0.5%. The inhibition [4] was 18.7%.
